These results are taken from paper PMC11528686 (Insect biochemistry and molecular biology, 2022).

Assay [1] deals with T1, PGRP1 (Manduca sexta, UniProt Q86RS6).
T1 sequence (Q86RS6 20-191): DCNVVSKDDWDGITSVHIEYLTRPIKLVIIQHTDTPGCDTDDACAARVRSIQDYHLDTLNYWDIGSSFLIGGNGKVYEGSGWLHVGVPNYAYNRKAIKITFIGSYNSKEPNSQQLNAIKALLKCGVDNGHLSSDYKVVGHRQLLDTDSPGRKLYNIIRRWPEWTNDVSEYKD
Kind of assay: SPR on a Biacore T100. The format is binding. The following applies: read-out: Kd (μM), values in parentheses; cited from earlier work.

The next assay deals with PGRP5. The assay can be described thus: SPR on a Biacore T200. It counts as binding. The following applies: read-out: Kd (μM), values without parentheses. Put shortly:
(§1)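 Association and dissociation were run on a Biacore T200 with amine-coupled protein. DAP- or Lys-muramyl pentapeptide, stored at −20 °C, was flowed in HBS-EP (10 mM HEPES, 150 mM NaCl, 3 mM EDTA, 0.005% polysorbate 20) at 30 μl/min and 25 °C. Multi-concentration curves were globally fitted to 1:1 and two-state models, and Kd came from the fit with lower χ2.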
(In general: Surface plasmon resonance follows binding to a sensor surface in real time, without labels.)

The next assay has as its target PGRP13f. The assay can be described thus: SPR on a Biacore T200. The following applies: read-out: Kd (μM), values without parentheses. It counts as binding. The essentials:
as §1

The target of assay [2] is T1, PGRP1. Kind of assay: SPR on a Biacore T200. The following applies: read-out: Kd (μM), values without parentheses. It counts as binding. The essentials:
as §1

For the next assay, the target named is T2, PGRP2 (Manduca sexta, UniProt D1KRK9).
T2 sequence (D1KRK9 19-196): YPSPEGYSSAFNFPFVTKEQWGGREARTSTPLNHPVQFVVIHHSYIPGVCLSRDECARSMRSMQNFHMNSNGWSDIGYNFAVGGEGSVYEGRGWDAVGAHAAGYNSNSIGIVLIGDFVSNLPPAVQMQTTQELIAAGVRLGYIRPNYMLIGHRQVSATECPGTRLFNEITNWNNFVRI
Kind of assay: SPR on a Biacore T100. It counts as binding. The following applies: read-out: Kd (μM), values in parentheses. Put shortly: (§2)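 On a Biacore T100, protein was amine-coupled and DAP- or Lys-muramyl pentapeptide, freshly prepared, was flowed in HBS-EP (10 mM HEPES, 150 mM NaCl, 3 mM EDTA, 0.005% polysorbate 20) at 30 μl/min and 25 °C. Curves at several analyte concentrations were globally fitted to 1:1 and two-state models, and the fit with lower χ2 gave Kd.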

The target in the next assay is PGRP3f. Kind of assay: SPR on a Biacore T200. The following applies: read-out: Kd (μM), values without parentheses. The format is binding. Put shortly: as §1
Another assay has as its target PGRP12e. The assay can be described thus: SPR on a Biacore T200. It counts as binding. The conditions noted are these: read-out: Kd (μM), values without parentheses. Put shortly: as §1
Assay [3] addresses PGRP3s. Kind of assay: SPR on a Biacore T100. It counts as binding. The conditions noted are these: read-out: Kd (μM), values in parentheses. The essentials:
as §2

Assay [4] addresses PGRP3s. The assay can be described thus: SPR on a Biacore T200. The format is binding. The following applies: read-out: Kd (μM), values without parentheses. The essentials:
as §1

The next assay addresses PGRP4. Kind of assay: SPR on a Biacore T200. It counts as binding. The conditions noted are these: read-out: Kd (μM), values without parentheses. Put shortly:
as §1

In assay [5] the test system is proPO activation in cell-free hemolymph from naïve larvae. The assay can be described thus: Elicitor-independent proPO activation in plasma from naïve larvae. The conditions noted are these: at 40 ng/μl protein, 60 min, room temperature, no bacterial elicitor. The format is biochemical, Manduca sexta. The essentials:
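Naïve larval plasma (day 2, 5th instar; hemocytes removed by 5000 × g, 5 min; stored −80 °C, used within a month) was diluted ten-fold in 20 mM Tris-HCl pH 8.0, 1 mM CaCl2, 0.001% Tween-20. Plasma (5 μl) was mixed with 0–1000 ng protein (final 25 μl) and incubated 60 min. BSA served as negative control. PO was read with dopamine at A470 in kinetic mode; mean ± SD, n = 3.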

A value given as a limit tells only on which side of the number the result lay.

One may read the Kd as the free concentration of one partner at which half of the binding sites on the other are occupied at equilibrium, for simple one-to-one binding. In the case of “DAP-muramyl pentapeptide (meso-diaminopimelic acid-type peptidoglycan monomer) [DAP-MPP]”, the dissociation constant Kd on PGRP1 [1] was 0.57 µM; on PGRP5, 2.01 µM; on PGRP13f, 1.8 µM; on PGRP1 [2], 2.01 µM; at PGRP2 it was 0.49 µM; on PGRP3f, 4.7 µM. The Kd at PGRP12e was found to be 2.64 µM; on PGRP3s [3] it was 0.42 µM; on PGRP3s [4], 1.75 µM; on PGRP4, 4.06 µM.
Take “Lys-muramyl pentapeptide (Lys-type peptidoglycan monomer) [Lys-MPP]”: the Kd at PGRP1 [1] was 45.6 µM; on PGRP5, 37.8 µM; on PGRP13f it was 8.77 µM; on PGRP1 [2], 38 µM; on PGRP2, more than 100 µM; at PGRP3f, 29.2 µM. Further, the Kd on PGRP3s [3] was found to be 64 µM; at PGRP3s [4], 23.8 µM; on PGRP4 it was 79.8 µM.
bovine serum albumin [BSA]: the PO activity in assay [5] was determined as 0.1 U.
